Converted amounts (≈) assume the structure as drawn. The source made the active and inactive calls. The rule behind the calls is not given here.
Tests used:
MCF7 = test: Cytotoxicity against human MCF7 cells assessed as [3H]hypoxanthin incorporation after 24 to 72 hrs; assay type: functional, cell-based
Method in brief: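 MCF-7 cells kept as for the parasite culture but with 5% fetal calf serum in place of 5% human serum. Seeded at 2 × 10^4 cells/well, then exposed to compound. Growth read by [3H]-hypoxanthine incorporation after 24 and 72 h incubation, run as for the P. falciparum assay: plates frozen and thawed, harvested on glass fibre filters, beta-counted. IC50 from linear least-squares regression. Doxorubicin as positive control.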

[1] = Ratio IC50 for human MCF7 cells to IC50 for chloroquine-resistant Plasmodium falciparum FcB1; assay type: functional
Plasmodium falciparum = test: Antiplasmodial activity […] against chloroquine-resistant Plasmodium falciparum FcB1 by [3H]hypoxanthine uptake; assay type: functional, organism-based; details: FcB1/Columbia
Method in brief: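 P. falciparum cultured continuously and synchronized by 5% D-sorbitol lysis. Parasites incubated with compound for 48 h, with [3H]-hypoxanthine added 24 h before freezing. Plates freeze-thawed, harvested onto glass fibre filters, and incorporation read by beta counting. IC50 from linear least-squares regression; chloroquine as positive control.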

Compound: CC(C)=CCc1c(O)cc2oc3c(CC=C(C)C)c(O)c4c(c3c(=O)c2c1O)CC(O)C(C)(C)O4 (centres undefined)
- Activity (MCF7): Active

Compound: COc1c(O)cc2oc3cc(O)c(C/C=C(\C)CCC=C(C)C)c(O)c3c(=O)c2c1CC=C(C)C [BUTYRAXANTHONE A]
- Ratio IC50 [1]: 1.17
- IC50 (Plasmodium falciparum): 3 µg/mL (≈ 6.27 µM)
- IC50 (MCF7): 3.5 µg/mL (≈ 7.31 µM)

Compound: CC(C)=CCc1c(O)c(O)c(CC=C(C)C)c2c(=O)c3c(O)c4c(cc3oc12)OC(C)(C)C=C4 [BUTYRAXANTHONE B]
- Ratio IC50 [1]: 1.22
- IC50 (Plasmodium falciparum): 2.7 µg/mL (≈ 5.84 µM)
- IC50 (MCF7): 3.3 µg/mL (≈ 7.13 µM)

Compound: COc1c(O)cc2oc3cc(O)cc(O)c3c(=O)c2c1CC=C(C)CCCC(C)(C)O [BUTYRAXANTHONE D]
- Ratio IC50 [1]: <0.13
- IC50 (Plasmodium falciparum): 10 µg/mL (≈ 23.3 µM)
- IC50 (MCF7): 1.3 µg/mL (≈ 3.03 µM)

Compound: CCN(CC)CCCC(C)Nc1ccnc2cc(Cl)ccc12 (centres undefined) [CHLOROQUINE]
- IC50 (MCF7): > 100 µg/mL

Compound: CC(C)=CCc1c(O)cc2oc3c(CC=C(C)C)c(O)c(O)c(CC=C(C)C)c3c(=O)c2c1O [GARCINONE E]
- Ratio IC50 [1]: 0.54
- IC50 (Plasmodium falciparum): 2.8 µg/mL (≈ 6.03 µM)
- IC50 (MCF7): 1.5 µg/mL (≈ 3.23 µM)

Compound: CC(C)=CCc1c(O)c(CC=C(C)C)c2oc3c(O)ccc(O)c3c(=O)c2c1O [GARTANIN]
- Ratio IC50 [1]: 0.39
- IC50 (Plasmodium falciparum): 3.1 µg/mL (≈ 7.82 µM)
- IC50 (MCF7): 1.2 µg/mL (≈ 3.03 µM)

Compound: COc1c(O)cc2oc3cc4c(c(O)c3c(=O)c2c1CC=C(C)C)C=CC(C)(C)O4 [MANGOSTANIN]
- Ratio IC50 [1]: <2.05
- IC50 (Plasmodium falciparum): > 1.9 µg/mL
- IC50 (MCF7): 3.9 µg/mL (≈ 9.55 µM)

Compound: COc1c(O)cc2oc3cc(O)c(CC=C(C)C)c(O)c3c(=O)c2c1CC=C(C)C [MANGOSTIN]
- Ratio IC50 [1]: 1.21
- IC50 (Plasmodium falciparum): 2.9 µg/mL (≈ 7.07 µM)
- IC50 (MCF7): 3.5 µg/mL (≈ 8.53 µM)

Compound: COc1c(O)cc2oc3cc(O)cc(O)c3c(=O)c2c1C/C=C(\C)CCC=C(C)C [RUBRAXANTHONE]
- Ratio IC50 [1]: 0.76
- IC50 (Plasmodium falciparum): 3.4 µg/mL (≈ 8.28 µM)
- IC50 (MCF7): 2.6 µg/mL (≈ 6.33 µM)

Compound: CC(C)=CCc1c(O)cc2oc3c(CC=C(C)C)c(O)c4c(c3c(=O)c2c1O)C=CC(C)(C)O4 [TOVOPHYLLINE A]
- Ratio IC50 [1]: 0.93
- IC50 (Plasmodium falciparum): 2.8 µg/mL (≈ 6.05 µM)
- IC50 (MCF7): 2.6 µg/mL (≈ 5.62 µM)
